# Measured values collected from several papers.
# Compare with care: the assays were run in different laboratories.
# PPARA: Peroxisome proliferator-activated receptor alpha (PPARA, Homo sapiens, UniProt Q07869)
# MMP1: Interstitial collagenase (MMP1, Homo sapiens, UniProt P03956)
Structure (SMILES),target,test,system,setting,measurement,result
CC1CCC(C(C)C)C(P(=O)(c2ccccc2)c2ccccc2)C1 (stereo not drawn),"Potassium voltage-gated channel subfamily A member 5 (KCNA5, Homo sapiens, UniProt P22460)","ion current, inhibitor, patch clamp",,1 µM,remaining activity,-94.5%
Clc1cccc(-c2c[nH]c3ncnc(N4CCOCC4)c23)c1,"Serine/threonine-protein kinase 4 (STK4, Homo sapiens, UniProt Q13043)","thermal stability, DSF",,20 µM,ΔTm,> 8 °C
COc1ncccc1-c1cnn2ccc(N3CCN(C(=O)OC(C)C)CC3)nc12,"Myosin-IIIa (MYO3A, Homo sapiens, UniProt Q8NEV4)","binding, competition with immobilised ligand",,1 µM,remaining binding,95%
CN[C@@H](C)C(=O)N[C@@H](CNC(=O)c1ccc(S(=O)(=O)F)c(OC)c1)C(=O)N1CCC[C@H]1C(=O)N[C@@H]1CCc2c(F)cccc21,"E3 ubiquitin-protein ligase XIAP, BIR3 (XIAP, Homo sapiens, UniProt P98170)","enzyme activity, inhibitor",,,kinact,0.0258 s⁻¹
O=S(=O)(O)C(F)(F)C(F)(F)C(F)(F)C(F)(F)C(F)(F)C(F)(F)F,PPARA,"reporter gene, agonist, luciferase",COS-7,,Emax,67%
COC(=O)CC[C@H](NC(=O)[C@H](CC(C)C)NC(=O)OCc1ccccc1)C(=O)N[C@@H](Cc1cnc[nH]1)C(=O)N[C@@H](CC(=O)OC)C(=O)CF,"Caspase-9 (CASP9, Homo sapiens, UniProt P55211)","enzyme activity, inhibitor",,1 µM,inhibition,50%
O=S(=O)(O)C(F)(F)C(F)(F)C(F)(F)C(F)(F)C(F)(F)C(F)(F)C(F)(F)C(F)(F)F,PPARA,"reporter gene, agonist, luciferase",,,Emax,33%
Nc1ncc(-c2nc(N3CCOCC3)nc(N3CCOCC3)n2)c(C(F)F)n1,"Serine/threonine-protein kinase OSR1 (OXSR1, Homo sapiens, UniProt O95747)","binding, competition with immobilised ligand",,10 µM,remaining binding,54%
C#Cc1n[nH]c2c(-c3cn([C@@H](C)c4ccccn4)c(=O)[nH]c3=O)cc(F)cc12,"Eukaryotic elongation factor 2 kinase (EEF2K, Homo sapiens, UniProt O00418)","enzyme activity, inhibitor",,0.1 µM,inhibition,4.2%
COc1cc(Nc2ncc(F)c(Nc3ccc4c(n3)NC(=O)C(C)(C)O4)n2)cc(OC)c1OC,"Serine/threonine-protein kinase NIM1 (NIM1K, Homo sapiens, UniProt Q8IY84)","binding, competition with immobilised ligand",,10 µM,inhibition,84%
O=C(O)C(F)(F)C(F)(F)C(F)(F)C(F)(F)C(F)(F)C(F)(F)C(F)(F)F,PPARA,"reporter gene, agonist, luciferase",COS-7,,Emax,92%
N=C(N)c1ccc2cc(OC(=O)c3ccc(N=C(N)N)cc3)ccc2c1,MMP1,"enzyme activity, inhibitor",,10 µM,inhibition,0%
CN1CCN(c2ccc(Nc3nccc(-c4cccc([N+](=O)[O-])c4)n3)cc2C(F)(F)F)CC1,"Calcium-dependent protein kinase 1 (CDPK1, Plasmodium falciparum, UniProt P62344)",binding,,10 µM,remaining binding,4.2%
O=C(Nc1cccnn1)N1CCN([C@@H]2CCOc3cc(C(F)(F)F)ccc32)CC1,MMP1,cell-free assay,,20 µM,inhibition,8%
Cc1nn(C)cc1-c1nc2c(N3CCN(Cc4ccc(Cl)cc4)CC3)c(Cl)cnc2[nH]1,"Serine/threonine-protein kinase 36 (STK36, Homo sapiens, UniProt Q9NRP7)","binding, competition with immobilised ligand",,1 µM,remaining binding,74%
